Experimental data published in ChEMBL document CHEMBL4270576, “Discovery of a benzenesulfonamide-based dual inhibitor of microsomal prostaglandin E2 synthase-1 and 5-lipoxygenase that favorably modulates lipid mediator biosynthesis in inflammation” (Eur J Med Chem, 2018).
Active and inactive are the calls of the source. The rule behind the calls is not given here.

Key:
Prostaglandin E synthase = molecular target: T1, Prostaglandin E synthase (Homo sapiens, UniProt O14684); experiment: Inhibition of mPGES-1 isolated from microsomes of interleukin-1 beta-stimulated human A549 cells using PGH2 as substrate preincubated for 15 mins followed by substrate addition measured after 1 min by RP-HPLC analysis
T1 sequence (O14684 whole entry): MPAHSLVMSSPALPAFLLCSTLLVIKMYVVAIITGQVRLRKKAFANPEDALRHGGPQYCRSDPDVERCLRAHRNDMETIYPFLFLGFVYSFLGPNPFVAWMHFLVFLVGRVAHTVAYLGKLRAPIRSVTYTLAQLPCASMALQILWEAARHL
Outline: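 Microsomes from A549 cells treated with IL-1β (1 ng/ml, 72 h), diluted in 0.1 M potassium phosphate pH 7.4 with 2.5 mM glutathione. Pre-incubated 15 min with compound or DMSO, then 20 µM PGH2 (final) for 1 min at 4 °C. IC50 from 4-5 concentrations.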

Mus musculus [1] = experiment: Antiinflammatory activity in CD-1 mouse assessed as reduction in zymosan-induced LTC4 formation in peritoneal cavity at 10 mg/kg, ip preincubated for 30 mins followed by zymosan addition measured after 30 mins by ELISA; assay type: functional, organism-based
Outline: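 CD-1 male mice (6-8 weeks), n=6 per group, given 10 mg/kg i.p. in 2% DMSO/saline vehicle 30 min before i.p. zymosan (500 µL of 2 mg/mL suspension). Peritoneal cavity washed with 3 ml PBS 30 min after zymosan; LTC4 measured in exudate. One-way ANOVA with Bonferroni test.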

Mus musculus [2] = experiment: Antiinflammatory activity in zymosan induced CD-1 mouse model of inflammation assessed as reduction in LTB4 levels in air pouch at 10 mg/kg, ip preincubated for 30 mins followed by zymosan challenge and measured after 4 hrs by ELISA; assay type: functional, organism-based
Outline: (§1)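 Air pouch formed by s.c. injection of 2.5 mL sterile air in CD-1 mice; on day 6, 10 mg/kg i.p. (2% DMSO/saline) given 30 min before 1 ml 1% w/v zymosan into the pouch. After 4 h, exudate collected with 1 ml saline and centrifuged; leukocytes counted in Burker chamber; LTB4 in supernatant by ELISA (ng/mL). n=6 mice per group.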

Mus musculus [3] = experiment: Antiinflammatory activity in zymosan induced CD-1 mouse model of inflammation assessed as reduction in leukocyte recruitment in air pouch at 10 mg/kg, ip preincubated for 30 mins followed by zymosan challenge and measured after 4 hrs by trypan blue staining-based burker's chamber method; assay type: functional, organism-based; outline: as §1

IC50 (Prostaglandin E synthase): 2400 nM
Structure (SMILES): CC(c1cc2ccccc2s1)N(O)C(N)=O (centres undefined) [ZILEUTON]
Activity (Mus musculus [1]): Active | Activity (Mus musculus [2]): Active | Activity (Mus musculus [3]): Active
